Laboratory results published in ChEMBL document CHEMBL2375238, “Synthesis and biological evaluation of oleanolic acid derivatives as PTP1B inhibitors” (Eur J Med Chem, 2013).

Columns and labels:
[1] = target: T1, Tyrosine-protein phosphatase non-receptor type 1 (Homo sapiens) (UniProt P18031); test: Inhibition of PTP1B (unknown origin) expressed in Escherichia coli expression system using p-nitrophenyl phosphate as substrate assessed as release of p-nitrophenol at 10 ug/mL incubated for 10 mins prior to substrate addition measured after 30 mins relative to control
T1 sequence (whole entry): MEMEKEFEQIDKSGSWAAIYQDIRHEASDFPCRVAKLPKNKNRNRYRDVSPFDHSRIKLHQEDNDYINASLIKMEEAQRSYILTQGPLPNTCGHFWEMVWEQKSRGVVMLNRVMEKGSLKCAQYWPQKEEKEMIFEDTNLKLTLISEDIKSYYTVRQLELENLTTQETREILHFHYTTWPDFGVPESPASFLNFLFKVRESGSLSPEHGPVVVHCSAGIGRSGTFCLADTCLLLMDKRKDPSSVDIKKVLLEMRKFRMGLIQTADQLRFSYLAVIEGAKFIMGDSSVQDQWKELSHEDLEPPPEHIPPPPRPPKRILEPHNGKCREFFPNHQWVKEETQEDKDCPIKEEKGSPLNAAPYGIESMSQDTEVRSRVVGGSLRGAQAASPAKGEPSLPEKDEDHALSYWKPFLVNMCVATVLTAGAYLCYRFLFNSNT
Method in brief: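 Native PTP1B was expressed in E. coli, purified, and diluted in 25 mM HEPES, 50 mM NaCl, 2.5 mM EDTA, 0.1% BSA, pH 7.2. Compounds were dissolved in DMSO and preincubated with enzyme in buffer A (50 mM HEPES, 2.5 mM EDTA, pH 7.0) for 10 min at 37 °C. pNPP was then added for 30 min at 37 °C.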

[2] = target: T2, Tyrosine-protein phosphatase non-receptor type 1 (Homo sapiens, UniProt P18031); test: Inhibition of PTP1B (unknown origin) expressed in Escherichia coli expression system using p-nitrophenyl phosphate as substrate assessed as release of p-nitrophenol incubated for 10 mins prior to substrate addition measured after 30 mins
T2 sequence (P18031 whole entry): T1 sequence (whole entry)
Method in brief: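 Native PTP1B purified from E. coli, diluted in 25 mM HEPES, 50 mM NaCl, 2.5 mM EDTA, 0.1% BSA, pH 7.2; inhibitors in DMSO. Enzyme and inhibitor preincubated at 37 °C in 50 mM HEPES, 2.5 mM EDTA, pH 7.0. pNPP then added; stopped after 30 min with 2 M Na2CO3; A405 read. Inhibition from OD against blank and no-inhibitor controls; means of three experiments.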

3T3-L1 = test: Insulin sensitizing activity in mouse 3T3L1 cells assessed as increase in glucose uptake at 10 ug/mL after 50 hrs […] relative to control; format: functional
Method in brief: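 3T3-L1 cells were grown in high-glucose DMEM with 10% FBS and, at 90% confluence, differentiated with insulin, dexamethasone and IBMX. After 4 days they were replated, grown 2 days, then made insulin-resistant with low insulin and high dexamethasone for 4 days. Compounds were given in high-glucose medium for 50 h. Supernatant glucose was measured by kit at OD 490 nm, against normal and insulin-resistant controls, in duplicate or triplicate.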

[3] = target: Tyrosine-protein phosphatase non-receptor type 1 (Homo sapiens) (UniProt P18031); conditions: 100 ug/mL

## COC(=O)CCCCCNC(=O)[C@]12CCC(C)(C)C[C@H]1C1=CC[C@@H]3[C@@]4(C)CC[C@H](O[C@@H]5O[C@@H](C)[C@@H](O)[C@@H](O)[C@@H]5O)C(C)(C)[C@@H]4CC[C@@]3(C)[C@]1(C)CC2
[1]
  Imax: 1.91%

## CC1(C)CC[C@@]23CC[C@]4(C)[C@@](OC2=O)([C@@H]3C1)[C@@H](O)C[C@@H]1[C@@]2(C)CC[C@H](O[C@H]3O[C@H](CO)[C@@H](O)[C@H](O)[C@@H]3O)C(C)(C)[C@@H]2CC[C@]14C
[1]
  Imax: 2.9%

## COC(=O)CCCCCNC(=O)[C@]12CCC(C)(C)C[C@H]1C1=CC[C@@H]3[C@@]4(C)CC[C@H](O[C@H]5O[C@H](C(=O)OC)[C@@H](O)[C@H](O)[C@@H]5O)C(C)(C)[C@@H]4CC[C@@]3(C)[C@]1(C)CC2
[2]
  IC50: 12.2 µM
[1]
  Imax: 81.9%
3T3-L1
  Activity: 39.18%

## CC(=O)N[C@H]1[C@H]([C@H](O)[C@H](O)CO)O[C@@](O[C@H]2CC[C@]3(C)[C@H]4CC=C5[C@@H]6CC(C)(C)CC[C@]6(C(=O)NCCCCCC(=O)O)CC[C@@]5(C)[C@]4(C)CC[C@H]3C2(C)C)(C(=O)O)C[C@@H]1O
[1]
  Imax: 46%
3T3-L1
  Activity: -16.69%

## CC1(C)CC[C@]2(C(=O)NCCCCCC(=O)O)CC[C@]3(C)C(=CC[C@@H]4[C@@]5(C)CC[C@H](O[C@@H]6O[C@H](C(=O)O)[C@@H](O)[C@H](O)[C@H]6O)C(C)(C)[C@@H]5CC[C@]43C)[C@@H]2C1
[2]
  IC50: 0.56 µM
[1]
  Imax: 72%
3T3-L1
  Activity: 21.52%

## COC(=O)CCCCCNC(=O)[C@]12CCC(C)(C)C[C@H]1C1=CC[C@@H]3[C@@]4(C)CC[C@H](O[C@@H]5O[C@H](C(=O)O)[C@@H](O)[C@H](O)[C@H]5O)C(C)(C)[C@@H]4CC[C@@]3(C)[C@]1(C)CC2
[1]
  Imax: 11.8%

## CC1(C)CC[C@@]23CC[C@]4(C)[C@@](OC2=O)([C@@H]3C1)[C@@H](O)C[C@@H]1[C@@]2(C)CC[C@H](O[C@H]3O[C@H](C(=O)O)[C@@H](O)[C@H](O)[C@@H]3O)C(C)(C)[C@@H]2CC[C@]14C
[1]
  Imax: 3.72%

## CC1(C)CC[C@]2(C(=O)NCCCCCC(=O)O)CC[C@]3(C)C(=CC[C@@H]4[C@@]5(C)CC[C@H](O[C@H]6O[C@H](C(=O)O)[C@@H](O)[C@H](O)[C@@H]6O)C(C)(C)[C@@H]5CC[C@]43C)[C@@H]2C1
[2]
  IC50: 16.1 µM
[1]
  Imax: 64.8%
3T3-L1
  Activity: 3.91%

## COC(=O)CCCCCNC(=O)[C@]12CCC(C)(C)C[C@H]1C1=CC[C@@H]3[C@@]4(C)CC[C@H](O[C@H]5O[C@H](CO)[C@@H](O)[C@H](O)[C@@H]5O)C(C)(C)[C@@H]4CC[C@@]3(C)[C@]1(C)CC2
[1]
  Imax: 1.52%

## COC(=O)CCCCCNC(=O)[C@]12CCC(C)(C)C[C@H]1C1=CC[C@@H]3[C@@]4(C)CC[C@H](O[C@@H]5O[C@H](CO)[C@@H](O[C@@H]6O[C@H](CO)[C@H](O)[C@H](O)[C@H]6O)[C@H](O)[C@H]5O)C(C)(C)[C@@H]4CC[C@@]3(C)[C@]1(C)CC2
[1]
  Imax: 3.87%

## COC(=O)CCCCCNC(=O)[C@]12CCC(C)(C)C[C@H]1C1=CC[C@@H]3[C@@]4(C)CC[C@H](O[C@@]5(C(=O)OC)C[C@H](O)[C@@H](NC(C)=O)[C@H]([C@H](O)[C@H](O)CO)O5)C(C)(C)[C@@H]4CC[C@@]3(C)[C@]1(C)CC2
[1]
  Imax: 8.34%
3T3-L1
  Activity: -7.74%

## CN(CCOc1ccc(CC2SC(=O)NC2=O)cc1)c1ccccn1 (stereo not given) [ROSIGLITAZONE]
3T3-L1
  Activity: 100%

## COC(=O)CCCCCNC(=O)[C@]12CCC(C)(C)C[C@H]1C1=CC[C@@H]3[C@@]4(C)CC[C@H](O[C@@H]5O[C@H](C(=O)OC)[C@@H](O)[C@H](O)[C@H]5O)C(C)(C)[C@@H]4CC[C@@]3(C)[C@]1(C)CC2
[1]
  Imax: 36.7%
3T3-L1
  Activity: 28.29%

## CC1(C)CC[C@]2(C(=O)NCCCCCC(=O)O)CC[C@]3(C)C(=CC[C@@H]4[C@@]5(C)CC[C@H](O)C(C)(C)[C@@H]5CC[C@]43C)[C@@H]2C1
[1]
  Imax: 14.3%

## CC1(C)CC[C@@]23CC[C@]4(C)[C@@](OC2=O)([C@@H]3C1)[C@@H](O)C[C@@H]1[C@@]2(C)CC[C@H](O[C@@H]3O[C@H](C(=O)O)[C@@H](O)[C@H](O)[C@H]3O)C(C)(C)[C@@H]2CC[C@]14C
[1]
  Imax: 16.1%

## COC(=O)CCCCCNC(=O)[C@]12CCC(C)(C)C[C@H]1C1=CC[C@@H]3[C@@]4(C)CC[C@H](O[C@H]5O[C@H](C(=O)O)[C@@H](O)[C@H](O)[C@@H]5O)C(C)(C)[C@@H]4CC[C@@]3(C)[C@]1(C)CC2
[2]
  IC50: 1.91 µM
[1]
  Imax: 98.6%

## COC(=O)CCCCCNC(=O)[C@]12CCC(C)(C)C[C@H]1C1=CC[C@@H]3[C@@]4(C)CC[C@H](O)C(C)(C)[C@@H]4CC[C@@]3(C)[C@]1(C)CC2
[1]
  Imax: 4.89%

## CC1(C)CC[C@]2(C(=O)NCCCCCC(=O)O)CC[C@]3(C)C(=CC[C@@H]4[C@@]5(C)CC[C@H](O[C@@H]6O[C@H](CO)[C@@H](O)[C@H](O)[C@H]6O)C(C)(C)[C@@H]5CC[C@]43C)[C@@H]2C1
[1]
  Imax: 57.6%
3T3-L1
  Activity: 6.11%

## CC1(C)CC[C@]2(C(=O)NCCCCCC(=O)O)CC[C@]3(C)C(=CC[C@@H]4[C@@]5(C)CC[C@H](O[C@@H]6O[C@H](CO)[C@@H](O[C@@H]7O[C@H](CO)[C@H](O)[C@H](O)[C@H]7O)[C@H](O)[C@H]6O)C(C)(C)[C@@H]5CC[C@]43C)[C@@H]2C1
[2]
  IC50: 9.21 µM
[1]
  Imax: 83.7%
3T3-L1
  Activity: 39.13%

## COC(=O)CCCCCNC(=O)[C@]12CCC(C)(C)C[C@H]1C1=CC[C@@H]3[C@@]4(C)CC[C@H](O[C@]5(C(=O)OC)C[C@H](O)[C@@H](NC(C)=O)[C@H]([C@H](O)[C@H](O)CO)O5)C(C)(C)[C@@H]4CC[C@@]3(C)[C@]1(C)CC2
[1]
  Imax: 56%
3T3-L1
  Activity: 9.54%

## C[C@@H]1O[C@@H](O[C@H]2CC[C@]3(C)[C@H]4CC=C5[C@@H]6CC(C)(C)CC[C@]6(C(=O)NCCCCCC(=O)O)CC[C@@]5(C)[C@]4(C)CC[C@H]3C2(C)C)[C@@H](O)[C@H](O)[C@@H]1O
[1]
  Imax: 63.2%
3T3-L1
  Activity: 59.58%

## CC1(C)CC[C@@]23CC[C@]4(C)[C@@](OC2=O)([C@@H]3C1)[C@@H](O)C[C@@H]1[C@@]2(C)CC[C@H](O[C@@H]3O[C@H](CO)[C@@H](O)[C@H](O)[C@H]3O)C(C)(C)[C@@H]2CC[C@]14C
[1]
  Imax: 6%

## SODIUM ORTHOVANAD
[3]
  Imax: 100%

## CC1(C)CC[C@@]23CC[C@]4(C)[C@@](OC2=O)([C@@H]3C1)[C@@H](O)C[C@@H]1[C@@]2(C)CC[C@H](O[C@@H]3O[C@H](CO)[C@@H](O[C@@H]5O[C@H](CO)[C@H](O)[C@H](O)[C@H]5O)[C@H](O)[C@H]3O)C(C)(C)[C@@H]2CC[C@]14C
[1]
  Imax: 2.55%

## C[C@@H]1O[C@@H](O[C@H]2CC[C@]3(C)[C@H]4C[C@H](O)[C@]56OC(=O)[C@@]7(CCC(C)(C)C[C@H]75)CC[C@@]6(C)[C@]4(C)CC[C@H]3C2(C)C)[C@@H](O)[C@H](O)[C@@H]1O
[1]
  Imax: -1.55%

## CC1(C)CC[C@]2(C(=O)NCCCCCC(=O)O)CC[C@]3(C)C(=CC[C@@H]4[C@@]5(C)CC[C@H](O[C@H]6O[C@H](CO)[C@@H](O)[C@H](O)[C@@H]6O)C(C)(C)[C@@H]5CC[C@]43C)[C@@H]2C1
[1]
  Imax: 57%
3T3-L1
  Activity: 57.55%

## CC(=O)N[C@H]1[C@H]([C@H](O)[C@H](O)CO)O[C@](O[C@H]2CC[C@]3(C)[C@H]4CC=C5[C@@H]6CC(C)(C)CC[C@]6(C(=O)NCCCCCC(=O)O)CC[C@@]5(C)[C@]4(C)CC[C@H]3C2(C)C)(C(=O)O)C[C@@H]1O
[1]
  Imax: 69%
3T3-L1
  Activity: 10.31%

## COC(=O)CCCCCNC(=O)[C@]12CCC(C)(C)C[C@H]1C1=CC[C@@H]3[C@@]4(C)CC[C@H](O[C@@H]5O[C@H](CO)[C@@H](O)[C@H](O)[C@H]5O)C(C)(C)[C@@H]4CC[C@@]3(C)[C@]1(C)CC2
[1]
  Imax: 5.82%
